This note sets out measurements from ChEMBL document CHEMBL1124257, “An examination of O-2-isocephems as orally absorbable antibiotics” (J Med Chem, 1988).

Molecules are shown by their SMILES. In brackets after ≈: the same amount, converted by molar mass.

Data set [1] has as its system Escherichia coli. Put plainly: Minimum inhibitory concentration (MIC) against Escherichia coli by 2-fold microdilution technique. The format is functional. Conditions: Escherichia coli; read-out: MIC. A digest of the protocol: (§1)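 For each organism, an overnight culture was grown in Mueller-Hinton broth at 37 °C. Twofold microtiter dilutions in Nutrient Broth covered 0.005–125 µg/mL. Each well received about 10^4 organisms, and plates were incubated 18 h at 37 °C. MIC was the lowest concentration giving no visible growth.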
A general note: Dilution methods test growth across graded concentrations, often in twofold steps.

The next data set has as its system Haemophilus influenzae. Nature of the data set: Minimum inhibitory concentration (MIC) against Haemophilus influenzae by 2-fold microdilution technique. The settings on record: Haemophilus influenzae; read-out: MIC. The data set is classed as functional. A digest of the protocol: as §1
The subject of another data set is Klebsiella pneumoniae. Put plainly: Minimum inhibitory concentration (MIC) against Klebsiella pneumoniae by 2-fold microdilution technique. The format is functional. Conditions: Klebsiella pneumoniae; read-out: MIC. A digest of the protocol: as §1
Another data set deals with Proteus mirabilis. Nature of the data set: Minimum inhibitory concentration (MIC) against Proteus mirabilis by 2-fold microdilution technique. The format is functional. The settings on record: Proteus mirabilis; read-out: MIC. A digest of the protocol: as §1
For data set [2], the system named is Streptococcus pneumoniae. Nature of the data set: Minimum inhibitory concentration (MIC) against Streptococcus pneumoniae by 2-fold microdilution technique. The data set is classed as functional. The settings on record: Streptococcus pneumoniae; read-out: MIC. A digest of the protocol:
as §1

The subject of another data set is Enterococcus faecalis. Nature of the data set: Minimum inhibitory concentration (MIC) against Streptococcus faecalis by 2-fold microdilution technique. The settings on record: Enterococcus faecalis; read-out: MIC. The data set is classed as functional. A digest of the protocol:
as §1

Another data set deals with Streptococcus pyogenes. Put plainly: Minimum inhibitory concentration (MIC) against Streptococcus pyogenes by 2-fold microdilution technique. The format is functional. Conditions: Streptococcus pyogenes; read-out: MIC. A digest of the protocol: as §1
The test system of another data set is Staphylococcus aureus. Put plainly: Minimum inhibitory concentration (MIC) against Staphylococcus aureus by 2-fold microdilution technique. The settings on record: Staphylococcus aureus; read-out: MIC. The data set is classed as functional. A digest of the protocol:
as §1

Data set [3] deals with Mus musculus. Put plainly: Area under curve(AUC) was measured in mice after oral administration. The data set is classed as ADME, organism-based. Also noted: concentration or dose not given beside the values; unit not given here. The settings on record: in vivo. A digest of the protocol:
(§2)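 Male Swiss-Webster mice (20 ± 2 g) were given a single 50 mg/kg oral dose by gavage. Blood concentrations and urine levels were measured by microbiological assay, and urinary recovery was taken over 0–6 h.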

Data set [4] in a line: Cmax was measured in mice after an oral dose of 50 mg/kg. The format is ADME, organism-based. Details: dose 50 mg/kg, route oral. Conditions: mouse, in vivo. A digest of the protocol: as §2
Data set [5] is described as follows: Half life was measured. The format is ADME. A digest of the protocol: as §2
The test system of data set [6] is Escherichia coli. Put plainly: Minimum inhibitory concentration (MIC) […] against Escherichia coli. Conditions: Escherichia coli; read-out: MIC. The data set is classed as functional. A digest of the protocol: as §1
Data set [7] deals with Escherichia coli. Nature of the data set: Protective dose (PD50) against Escherichia coli infected mice. The format is functional. Conditions: read-out: PD50. A digest of the protocol:
(§3)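 Male Swiss-Webster mice (20 ± 2 g) were challenged intraperitoneally with enough bacteria to kill untreated controls within 72 h. Drug was given orally by gavage twice: at 0 and 2 h after E. coli challenge, or at 1 and 3.5 h after S. pneumoniae challenge. PD50 is the dose in mg/kg per dose that protects 50% of animals.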

Data set [8] deals with Streptococcus pneumoniae. Put plainly: Protective dose (PD50) against Streptococcus pneumoniae infected mice. The settings on record: Streptococcus pneumoniae; read-out: PD50. The format is functional. A digest of the protocol:
as §3

Data set [9] concerns Streptococcus pneumoniae. Put plainly: Minimum inhibitory concentration (MIC) […] against Streptococcus pneumoniae. The format is functional. Conditions: Streptococcus pneumoniae; read-out: MIC. A digest of the protocol:
as §1

Data set [10] is filed under the species Mus musculus. Put plainly: Percentage of dose recovered after 0-6 hr in the urine of mice was measured. The format is ADME, organism-based. The settings on record: in vivo. A digest of the protocol: as §2

With `N[C@@H](C(=O)N[C@@H]1C(=O)N2C(C(=O)O)=C(Cl)CS[C@H]12)c1ccccc1.O` [CEFACLOR], the MIC in the data set on Escherichia coli [1] worked out at 1 mg/L; in the data set on Haemophilus influenzae, 1 mg/L; in the data set on Klebsiella pneumoniae, 1 mg/L; with Proteus mirabilis, 0.25 mg/L; with Streptococcus pneumoniae [2] it was 0.5 mg/L; in the data set with Enterococcus faecalis it was 16 mg/L. The MIC in the data set with Streptococcus pyogenes and in the data set with Staphylococcus aureus was 0.25 mg/L in each case.
Compound `C=CC1=C(C(=O)O)N2C(=O)[C@@H](NC(=O)[C@H](N)c3ccc(O)cc3)[C@H]2SC1` had an AUC in the data set on Mus musculus [3] of 21. The same compound gave a Cmax in [4] of 22 µg/mL. This compound gave a half-life in data set [5] of 29 min. In addition, the MIC came to 4 mg/L (≈ 10.7 µM) with Escherichia coli [1]; 16 mg/L (≈ 42.6 µM) with Klebsiella pneumoniae; 4 mg/L (≈ 10.7 µM) with Proteus mirabilis; 0.03 mg/L (≈ 0.0799 µM) with Streptococcus pneumoniae [2]; 2 mg/L (≈ 5.33 µM) in the data set on Enterococcus faecalis; 0.03 mg/L (≈ 0.0799 µM) in the data set with Streptococcus pyogenes. In the data set with Staphylococcus aureus, the MIC is 0.25 mg/L (≈ 0.666 µM).
On to `N[C@@H](C(=O)N[C@@H]1C(=O)N2C(C(=O)O)=COC[C@H]12)c1ccc(O)cc1`, for which the MIC worked out at 4 mg/L (≈ 12 µM) with Escherichia coli [1]; 4 mg/L (≈ 12 µM) with Escherichia coli [6]; 2 mg/L (≈ 6 µM) with Haemophilus influenzae; 8 mg/L (≈ 24 µM) with Klebsiella pneumoniae; 4 mg/L (≈ 12 µM) with Proteus mirabilis; 1 mg/L (≈ 3 µM) in the data set on Streptococcus pneumoniae [2]. Moreover, the MIC was 1 mg/L (≈ 3 µM) in the data set with Streptococcus pneumoniae [9], 32 mg/L (≈ 96 µM) with Enterococcus faecalis, 0.25 mg/L (≈ 0.75 µM) in the data set on Streptococcus pyogenes and 1 mg/L (≈ 3 µM) with Staphylococcus aureus. In addition, the values for the ED50 in the data set on Escherichia coli [7] and with Streptococcus pneumoniae [8] were 6.2 mg/kg and 33 mg/kg, respectively.
As to `CCCC1=C(C(=O)O)N2C(=O)[C@@H](NC(=O)[C@H](N)c3ccc(O)cc3)[C@H]2CO1`, the MIC with Escherichia coli [1] amounted to 2 mg/L (≈ 5.33 µM); with Klebsiella pneumoniae, 16 mg/L (≈ 42.6 µM); in the data set with Proteus mirabilis it was 4 mg/L (≈ 10.7 µM); in the data set on Streptococcus pneumoniae [2], 0.008 mg/L (≈ 0.0213 µM); in the data set with Enterococcus faecalis, 0.03 mg/L (≈ 0.0799 µM); in the data set with Streptococcus pyogenes, 0.004 mg/L (≈ 0.0107 µM). In the data set on Staphylococcus aureus, the MIC amounted to 0.06 mg/L (≈ 0.16 µM).
In the case of `N[C@@H](C(=O)N[C@@H]1C(=O)N2C(C(=O)O)=C(/C=C\C(F)(F)F)OC[C@H]12)c1ccc(O)cc1` (relative stereo), the MIC in the data set on Escherichia coli [1] turned out to be 2 mg/L (≈ 4.68 µM); with Escherichia coli [6], 2 mg/L (≈ 4.68 µM); in the data set on Haemophilus influenzae, 2 mg/L (≈ 4.68 µM); in the data set with Klebsiella pneumoniae it was 32 mg/L (≈ 74.9 µM); in the data set with Proteus mirabilis, 16 mg/L (≈ 37.4 µM); in the data set on Streptococcus pneumoniae [2] it was 0.016 mg/L (≈ 0.0374 µM). Also, the MIC with Streptococcus pneumoniae [9] stood at 0.016 mg/L (≈ 0.0374 µM); in the data set on Enterococcus faecalis, 0.06 mg/L (≈ 0.14 µM); with Streptococcus pyogenes, 0.008 mg/L (≈ 0.0187 µM); in the data set on Staphylococcus aureus it was 0.5 mg/L (≈ 1.17 µM). Besides, the ED50 was more than 50 mg/kg in the data set with Escherichia coli [7] and 2.7 mg/kg with Streptococcus pneumoniae [8].
With `C/C=C/C1=C(C(=O)O)N2C(=O)[C@@H](NC(=O)[C@H](N)c3ccc(O)cc3)[C@H]2CO1` (relative stereo), in the data set on Mus musculus [3], the AUC is 30. For the same compound, the highest level in [4] (Cmax) was 11 µg/mL. The “Urinary recovery (% of dose, 0-6 h)” value in the data set listed under Mus musculus [10] was 5%. For the same compound, the half-life in data set [5] stood at 110 min. Further, the MIC in the data set on Escherichia coli [1] came to 2 mg/L (≈ 5.36 µM); with Escherichia coli [6], 2 mg/L (≈ 5.36 µM); in the data set on Haemophilus influenzae, 2 mg/L (≈ 5.36 µM); in the data set with Klebsiella pneumoniae, 8 mg/L (≈ 21.4 µM); with Proteus mirabilis it was 0.5 mg/L (≈ 1.34 µM); in the data set on Streptococcus pneumoniae [2] it was 0.03 mg/L (≈ 0.0804 µM). For the same compound, the MIC amounted to 0.03 mg/L (≈ 0.0804 µM) in the data set on Streptococcus pneumoniae [9], 1 mg/L (≈ 2.68 µM) in the data set with Enterococcus faecalis, 0.016 mg/L (≈ 0.0429 µM) in the data set with Streptococcus pyogenes and 0.25 mg/L (≈ 0.67 µM) in the data set with Staphylococcus aureus. The ED50 with Escherichia coli [7] was more than 50 mg/kg; in the data set on Streptococcus pneumoniae [8] it was 1.8 mg/kg.
Compound `C/C=C\C1=C(C(=O)O)N2C(=O)[C@@H](NC(=O)[C@H](N)c3ccc(O)cc3)[C@H]2CO1` (relative stereo) gave an AUC in the data set with Mus musculus [3] of 23. The compound further came in with a Cmax in [4] of 15 µg/mL. Besides, in the data set filed under Mus musculus [10], the “Urinary recovery (% of dose, 0-6 h)” value is reported as 25%. In [5], this compound registered a half-life of 52 min. Further, the MIC was determined as 2 mg/L (≈ 5.36 µM) with Escherichia coli [1]; 2 mg/L (≈ 5.36 µM) with Escherichia coli [6]; 2 mg/L (≈ 5.36 µM) in the data set on Haemophilus influenzae; 16 mg/L (≈ 42.9 µM) in the data set with Klebsiella pneumoniae; 1 mg/L (≈ 2.68 µM) in the data set with Proteus mirabilis; 0.03 mg/L (≈ 0.0804 µM) in the data set with Streptococcus pneumoniae [2]. The MIC in the data set with Streptococcus pneumoniae [9] is 0.03 mg/L (≈ 0.0804 µM); in the data set with Enterococcus faecalis it was 1 mg/L (≈ 2.68 µM); in the data set with Streptococcus pyogenes it was 0.016 mg/L (≈ 0.0429 µM); with Staphylococcus aureus, 0.25 mg/L (≈ 0.67 µM). For the same compound, the results for the ED50 in the data set with Escherichia coli [7] and with Streptococcus pneumoniae [8] were 19 mg/kg and 0.3 mg/kg, respectively.

Broadly, the Cmax is the maximum level reached in the sampled fluid or tissue. What is called half-life is the time in which the quantity being followed falls by half.
